Legend:
HSC-2 [1] = experiment: Cytotoxicity against human HSC2 cells; type: functional
Summary of the method: (§1)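 Human oral squamous carcinoma HSC-2 cells and normal human gingival fibroblasts (HGF) were incubated 24 h with compound added in EtOH (final EtOH in medium below 1%). Viable cells were read as A540 against untreated controls. CC50 is reported in mM as the mean of duplicate determinations.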

[2] = Cytotoxicity against HGF cells; type: cell-based; details: human; summary of the method: as §1
HSC-2 [3] = experiment: Selectivity ratio CC50 for HGF to CC50 for human HSC-2 cells

Row | SMILES | CC50 (HSC-2 [1]) [µM] | CC50 [2] [µM] | Ratio (HSC-2 [3])
1 | CC1(C)C=Cc2c(cc3oc4c(O)cccc4c(=O)c3c2O)O1 | 480 | > 650 | >1.4
2 | CC(C)=CCc1c(O)cc2oc3ccc(O)cc3c(=O)c2c1O | > 640 | > 640 | 
3 | COc1cc(-c2coc3cc(O)cc(O)c3c2=O)ccc1O [3'-O-METHYLOROBOL] | 160 | > 670 | >4.2
4 | CC1(C)C=Cc2c(cc3occ(-c4ccc(O)cc4)c(=O)c3c2O)O1 [ALPINUMISOFLAVONE] | 400 | > 600 | >1.5
5 | C=CC(C)(C)c1c(O)cc2oc3c(O)c(O)cc(CC=C(C)C)c3c(=O)c2c1O [ALVAXANTHONE] | 22 | 25 | 1.1
6 | COc1c2ccoc2cc2oc(=O)ccc12 [BERGAPTEN] | 720 | > 930 | >1.3
7 | COc1cc(O)c(C(=O)c2cccc(O)c2CC=C(C)C)c(O)c1 [CUDRANONE] | 400 | > 610 | >1.5
8 | CC(C)=CCc1c(O)cccc1C(=O)c1cc2c(cc1O)OC(C)(C)C=C2 [CUDRAPHENONE A] | 170 | 430 | 2.5
9 | CC(C)=CCc1cc(C(=O)c2cccc(O)c2CC=C(C)C)c(O)cc1O [CUDRAPHENONE B] | 36 | 90 | 2.5
10 | CC(C)=CCc1c(O)cccc1C(=O)c1c(O)cc(O)c2c1OC(C)(C)C=C2 [CUDRAPHENONE C] | 92 | 190 | 2.1
11 | CC(C)=CCc1c(O)cccc1C(=O)c1c(O)cc(O)c(CC=C(C)C)c1O [CUDRAPHENONE D] | 52 | 190 | 3.7
12 | CC1Oc2cc3oc4c(O)c5c(cc4c(=O)c3c(O)c2C1(C)C)C=CC(C)(C)O5 (centres undefined) [GERONTOXANTHONE A] | > 510 | > 510 | 
13 | C=CC(C)(C)c1c(O)cc2oc3c(O)c4c(cc3c(=O)c2c1O)C=CC(C)(C)O4 [GERONTOXANTHONE B] | 390 | > 510 | >1.3
14 | CC(C)=CCc1cc2c(=O)c3c(O)c4c(cc3oc2c(O)c1O)OC(C)C4(C)C (centres undefined) [GERONTOXANTHONE G] | > 510 | > 510 | 
15 | CC(C)=CCc1c(O)cc(O)c2c(=O)c3c(CC=C(C)C)c(O)ccc3oc12 [GERONTOXANTHONE H] | 120 | 200 | 1.7
16 | C=CC(C)(C)c1c(O)c(CC=C(C)C)c(O)c2c(=O)c3ccc(O)c(O)c3oc12 [GERONTOXANTHONE I] | 430 | > 510 | >1.1
17 | C=CC(C)(C)c1c(O)cc2oc3c(O)c(O)c(CC=C(C)C)cc3c(=O)c2c1O [ISOALVAXANTHONE] | 35 | 58 | 1.6
18 | C=CC(C)(C)c1c2c(c(O)c3c(=O)c4ccc(O)c(O)c4oc13)C=CC(C)(C)O2 [MACLURAXANTHONE] | > 510 | > 510 | 
19 | O=C1C[C@@H](c2ccc(O)cc2)Oc2cc(O)cc(O)c21 [NARINGENIN] | 550 | > 740 | >1.3
20 | CC(C)=CCc1c(O)cc(O)c2c1OC(c1ccc(O)cc1)CC2=O (centres undefined) [SOPHORAFLAVANONE B] | 130 | 190 | 1.5
21 | CC(C)=CCc1c(O)cc2occ(-c3ccc(O)cc3)c(=O)c2c1O [WIGHTEONE] | 120 | 250 | 2.1
